Key:
[1] = biological target: T1, Voltage-gated L-type calcium channel (Rattus norvegicus, UniProt P22002+Q02485+P27732); experiment: Inhibition of L-type voltage-dependent calcium channel in Sprague-Dawley rat aorta by Magnus method; assay type: tissue-based
Outline: (§1)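 Rat aortic ring in organ bath, Tyrode's solution pH 7.4, 37 °C, 95% O2/5% CO2. Equilibrated 1 h at 2 g resting tension. Then exposed to high-K+ Tyrode (50 mM KCl replacing NaCl) and to normal Tyrode, 45 min each. Activity reported as inhibition or IC50.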

[2] = biological target: Voltage-dependent N-type calcium channel subunit alpha-1B (Homo sapiens, UniProt Q00975); experiment: Inhibition of N-type voltage-dependent calcium channel CaV2.2 in human IMR32 cells assessed as inhibition of KCl-induced increase in intracellular calcium concentration preincubated for 4 to 5 mins before KCl challenge; assay type: cell-based, IMR-32
Outline: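 IMR-32 cells on poly-L-lysine/collagen dishes, differentiated with 1 mM dibutyl-cAMP and 2.5 µM bromodeoxyuridine for 10–14 days. Loaded with 2.5 µM fura-2/AM, 37 °C, 30 min. HEPES recording medium with 1 µM nifedipine throughout. Calcium rise evoked by 60 mM KCl for 6 s, repeated every 5 min. Compound at 0.1, 1 or 10 µM; IC50 from ≥2 independent experiments.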

Rattus norvegicus [3] = experiment: Analgesic activity in Sprague-Dawley rat assessed as inhibition of formalin-induced pain at 3 mg/kg, po; assay type: functional
Outline: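 Rats received formalin by footpad injection, and phase II pain responses were scored. Compound given orally. Inhibition is expressed as % versus the control group, n = 5.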

[4] = biological target: T1, Voltage-gated L-type calcium channel; experiment: (§2) Inhibition of L-type voltage-dependent calcium channel in Sprague-Dawley rat aorta at 10 uM by Magnus method; assay type: tissue-based; conditions: 10 µM; outline: as §1
[5] = biological target: L-type voltage-dependent calcium channel (Rattus norvegicus, UniProt P22002+P27732+Q02485); experiment: as §2; assay type: tissue-based; conditions: Sprague-Dawley, isolated rat aorta; outline: as §1
Rattus norvegicus [6] = experiment: Analgesic activity in Sprague-Dawley rat assessed as inhibition of formalin-induced pain at 100 mg/kg, po; assay type: functional
Outline: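 Formalin injected into the rat footpad; phase II pain responses scored after oral dosing. Read-out is % inhibition relative to the control group, n = 3 animals at this dose.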

Sequence of Voltage-dependent N-type calcium channel subunit alpha-1B (Q00975 whole entry): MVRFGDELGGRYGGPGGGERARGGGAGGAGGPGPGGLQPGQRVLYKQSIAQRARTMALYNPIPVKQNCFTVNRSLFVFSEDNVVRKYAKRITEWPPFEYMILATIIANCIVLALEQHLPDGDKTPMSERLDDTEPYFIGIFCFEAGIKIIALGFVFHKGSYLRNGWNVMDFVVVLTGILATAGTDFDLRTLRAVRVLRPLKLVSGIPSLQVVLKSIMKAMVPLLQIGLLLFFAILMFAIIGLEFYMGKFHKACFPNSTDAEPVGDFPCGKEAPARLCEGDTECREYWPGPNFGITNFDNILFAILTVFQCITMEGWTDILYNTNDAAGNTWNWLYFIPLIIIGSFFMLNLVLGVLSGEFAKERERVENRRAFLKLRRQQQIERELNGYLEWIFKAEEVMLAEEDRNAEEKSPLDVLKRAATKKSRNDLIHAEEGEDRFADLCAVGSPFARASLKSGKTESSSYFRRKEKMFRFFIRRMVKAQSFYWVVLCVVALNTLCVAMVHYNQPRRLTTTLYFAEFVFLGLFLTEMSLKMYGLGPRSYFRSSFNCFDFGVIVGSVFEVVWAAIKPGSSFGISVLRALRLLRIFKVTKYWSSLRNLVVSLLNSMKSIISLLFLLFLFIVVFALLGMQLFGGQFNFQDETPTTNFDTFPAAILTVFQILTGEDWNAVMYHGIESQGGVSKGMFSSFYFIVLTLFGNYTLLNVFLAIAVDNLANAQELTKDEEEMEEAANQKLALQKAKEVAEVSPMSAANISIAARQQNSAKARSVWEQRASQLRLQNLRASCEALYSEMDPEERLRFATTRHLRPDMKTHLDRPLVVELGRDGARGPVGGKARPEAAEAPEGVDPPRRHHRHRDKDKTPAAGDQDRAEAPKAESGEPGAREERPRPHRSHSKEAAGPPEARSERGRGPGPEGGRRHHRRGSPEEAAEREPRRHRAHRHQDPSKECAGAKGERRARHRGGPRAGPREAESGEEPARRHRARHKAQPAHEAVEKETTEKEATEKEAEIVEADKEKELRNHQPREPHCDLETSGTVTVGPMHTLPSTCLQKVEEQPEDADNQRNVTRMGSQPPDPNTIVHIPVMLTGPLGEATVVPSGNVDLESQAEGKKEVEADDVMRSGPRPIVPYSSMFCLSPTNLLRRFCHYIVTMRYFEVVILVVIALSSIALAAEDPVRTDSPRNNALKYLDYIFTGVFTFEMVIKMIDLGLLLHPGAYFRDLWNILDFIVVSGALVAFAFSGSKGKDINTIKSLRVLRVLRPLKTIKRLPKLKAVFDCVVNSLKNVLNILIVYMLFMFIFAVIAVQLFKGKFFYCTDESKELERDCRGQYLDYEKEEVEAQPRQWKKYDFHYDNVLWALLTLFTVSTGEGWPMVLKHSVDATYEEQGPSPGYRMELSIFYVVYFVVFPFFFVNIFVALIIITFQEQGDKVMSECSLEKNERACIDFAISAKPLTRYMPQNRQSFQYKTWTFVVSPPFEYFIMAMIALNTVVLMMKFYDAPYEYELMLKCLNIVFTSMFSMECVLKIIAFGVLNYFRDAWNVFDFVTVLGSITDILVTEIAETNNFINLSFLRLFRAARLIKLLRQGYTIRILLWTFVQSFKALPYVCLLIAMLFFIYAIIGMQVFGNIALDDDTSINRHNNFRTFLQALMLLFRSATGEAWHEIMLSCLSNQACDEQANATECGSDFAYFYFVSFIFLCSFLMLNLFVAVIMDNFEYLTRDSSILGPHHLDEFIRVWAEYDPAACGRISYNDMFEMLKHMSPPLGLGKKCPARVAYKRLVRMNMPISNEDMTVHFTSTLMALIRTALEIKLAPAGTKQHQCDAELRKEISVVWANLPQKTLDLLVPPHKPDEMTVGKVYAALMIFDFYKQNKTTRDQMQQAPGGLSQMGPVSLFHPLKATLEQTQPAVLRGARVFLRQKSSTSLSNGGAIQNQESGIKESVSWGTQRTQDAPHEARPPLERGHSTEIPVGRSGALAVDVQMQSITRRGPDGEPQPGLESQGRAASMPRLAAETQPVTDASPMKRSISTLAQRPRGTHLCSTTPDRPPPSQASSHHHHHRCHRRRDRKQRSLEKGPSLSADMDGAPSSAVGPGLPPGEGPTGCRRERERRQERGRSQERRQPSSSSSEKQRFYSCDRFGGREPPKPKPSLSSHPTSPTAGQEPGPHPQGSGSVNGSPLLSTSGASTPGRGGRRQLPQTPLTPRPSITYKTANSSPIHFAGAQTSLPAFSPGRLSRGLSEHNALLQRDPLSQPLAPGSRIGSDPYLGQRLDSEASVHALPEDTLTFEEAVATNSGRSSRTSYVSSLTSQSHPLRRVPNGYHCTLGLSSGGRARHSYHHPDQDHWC

SMILES | IC50 [2] [nM] | inhibition at 10 µM [5] [%] | also measured
COc1c(Cl)cc(C2C(C(=O)O)=CNC=C2C(=O)OC/C=C/c2ccccc2)cc1Cl (single isomer, unassigned; (+)) | 720 | – | IC50 [1]: 44000 nM; inhibition in vivo at 3 mg/kg (Rattus norvegicus [3]): 35%; inhibition (INH) [4]: 6.5%
COC(OC)C1=C(C(=O)OC/C=C/c2ccccc2)C(c2ccc(Cl)cc2)C(C(=O)O)=CN1 (centres undefined) | 1100 | 7.9 | –
COC(OC)C1=C(C(=O)OC/C=C/c2ccccc2)C(c2ccc(Cl)c(Cl)c2)C(C(=O)O)=CN1 (centres undefined) | 520 | 31 | –
O=C(O)C1=CNC=C(C(=O)OC/C=C/c2ccccc2)C1c1ccc(Cl)cc1 (centres undefined) | 1200 | 16 | –
COc1c(Cl)cc(C2C(C(=O)O)=CNC=C2C(=O)OC/C=C/c2ccccc2)cc1Cl (stereo in doubt; (-)-3f) | 840 | – | inhibition (INH) [4]: 28%
COC(OC)C1=C(C(=O)OC/C=C/c2ccccc2)C(c2cccc(C(F)(F)F)c2)C(C(=O)O)=CN1 (centres undefined) | 1100 | 17 | –
COc1ccc(C2C(C(=O)O)=CNC(C(OC)OC)=C2C(=O)OC/C=C/c2ccccc2)cc1Cl (centres undefined) | 1500 | 26 | –
COc1c(Cl)cc(C2C(C(=O)O)=CNC=C2C(=O)OC/C=C/c2ccccc2)cc1Cl (stereo in doubt; 3f) | 580 | – | inhibition (INH) [4]: 19%
O=C(O)C1=CNC=C(C(=O)OC/C=C/c2ccccc2)C1c1cccc(Cl)c1 (centres undefined) | 1600 | – | IC50 [1]: 9100 nM
NCC1(CC(=O)O)CCCCC1 [GABAPENTIN] | – | – | inhibition in vivo at 100 mg/kg (Rattus norvegicus [6]): 33%
COC(OC)C1=C(C(=O)OC/C=C/c2ccccc2)C(c2cccc(Cl)c2)C(C(=O)O)=CN1 (centres undefined) | 1100 | 44 | –
O=C(O)C1=CNC=C(C(=O)OC/C=C/c2ccccc2)C1c1cccc(C(F)(F)F)c1 (centres undefined) | 1200 | 40 | –
COc1ccc(C2C(C(=O)O)=CNC=C2C(=O)OC/C=C/c2ccccc2)cc1Cl (centres undefined) | 1300 | 15 | –
COC(OC)C1=C(C(=O)OC/C=C/c2ccccc2)C(c2cccc(Cl)c2)C(C(=O)O)=C(C)N1 (centres undefined) | 3000 | – | –
COc1c(Cl)cc(C2C(C(=O)O)=CNC(C(OC)OC)=C2C(=O)OC/C=C/c2ccccc2)cc1Cl (centres undefined) | 1200 | 20 | –
O=C(O)C1=CNC=C(C(=O)OC/C=C/c2ccccc2)C1c1ccc(Cl)c(Cl)c1 (centres undefined) | 750 | 41 | –
COC(OC)C1=C(C(=O)OC/C=C/c2ccccc2)C(c2cc(Cl)cc(Cl)c2)C(C(=O)O)=CN1 (centres undefined) | 1000 | 4 | –

Source: ChEMBL document CHEMBL2029266, “Discovery and evaluation of selective N-type calcium channel blockers: 6-unsubstituted-1,4-dihydropyridine-5-carboxylic acid derivatives” (Bioorg Med Chem Lett, 2012)
